Assay results reported in ChEMBL document CHEMBL1127651, “Molecular requirements for the inhibition of the tetracycline antiport protein and the effect of potent inhibitors on the growth of tetracycline-resistant bacteria” (J Med Chem, 1994).
≈ marks a conversion by molar mass, not a printed value. Calls of active or inactive are those of the source. The rule behind the calls is not given here.

How the values were obtained:
[1] = test system: Escherichia coli; assay: Growth inhibitory activity against tetracycline-resistant ML308-225 bacterial strain of Escherichia coli; format: functional, organism-based
Summary of the method: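 MIC by two-fold broth dilution in Luria broth from a 10 mg/mL stock, test range 200 to 0.030 µg/mL. Compounds dissolved in H2O or 1:1 H2O/MeOH. Inoculum about 10⁶ cfu/mL. Incubated 18–20 h at 37 °C. MIC taken as the lowest amount that inhibited growth.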

[2] = test system: Escherichia coli; assay: Minimum inhibitory activity against tetracycline-susceptible Escherichia coli strain ML308-225 (Tet A on plasmid pIP15); format: functional
Summary of the method: (§1)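 Inoculum about 10⁶ cfu/mL into two-fold dilutions from 200 to 0.030 µg/mL, made from a 10 mg/mL stock in H₂O or 1:1 H₂O/MeOH. Incubated 18–20 h at 37 °C; MIC = amount inhibiting growth.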

[3] = test system: Escherichia coli; assay: Minimum inhibitory activity against tetracycline-susceptible Escherichia coli strain ML308-225 (Tet B on plasmid R222); format: functional; summary of the method: as §1
[4] = test system: Escherichia coli; assay: Minimum inhibitory activity against tetracycline-susceptible Escherichia coli strain D31m4; format: functional
Summary of the method: (§2)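 Broth dilution MIC in Luria broth. Two-fold dilutions from a 10 mg/mL stock in H₂O or 1:1 H₂O/MeOH, test range 200–0.030 µg/mL, incubated 18–20 h at 37 °C. MIC = lowest amount inhibiting growth.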

[5] = test system: Enterococcus faecalis; assay: Minimum inhibitory activity against tetracycline-susceptible Enterococcus faecalis strain ATCC 9790; format: functional; summary of the method: as §2
[6] = test system: Staphylococcus aureus; assay: Minimum inhibitory activity against tetracycline-susceptible Staphylococcus aureus strain RN450 (Tet K on plasmid pT181); format: functional; summary of the method: as §1
[7] = test system: Staphylococcus aureus; assay: Minimum inhibitory activity against tetracycline-susceptible Staphylococcus aureus strain RN450; format: functional; summary of the method: as §2
[8] = test system: Escherichia coli; assay: (§3) Inhibitory activity against tetracycline uptake in everted membrane vesicles derived from Tc-resistant Escherichia coli bearing class B tetracycline resistance efflux protein (Tet); format: functional
Summary of the method: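 Everted inner-membrane vesicles from E. coli D1-209 carrying plasmid R222 (class B Tet on Tn10). Vesicles energized with Li lactate and given [³H]Tc together with the analogue. Accumulation read at 2.5 min against uptake without analogue. CCCP-deenergized vesicles served as negative control. IC50 is the concentration giving 50% inhibition of [³H]Tc uptake.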

[9] = test system: Escherichia coli; assay: as §3; format: functional; remark: listed apart in the source
Summary of the method: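 Everted inner membrane vesicles from E. coli D1-209 carrying plasmid R222 (class B Tc determinant on Tn10), energized with Li lactate; test compound added together with [³H]Tc. Accumulated [³H]Tc read at 2.5 min after energization, compared with uptake without analogue; CCCP-deenergized vesicles served as the negative control. IC50 = concentration giving 50% inhibition of uptake. Separately screened for disruption of the pH gradient by acridine orange fluorescence in vesicles from isogenic Tc-susceptible cells.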

[10] = test system: Enterococcus faecalis; assay: Minimum inhibitory activity against tetracycline-susceptible Enterococcus faecalis strain ATCC 9790 (Tet L on plasmid MV158); format: functional; conditions: in the assay text read “tetracycline-resistant” for “tetracycline-susceptible”; summary of the method: as §1
[11] = test system: Escherichia coli; assay: Minimum inhibitory activity against tetracycline-susceptible Escherichia coli strain D31m4 (Tet B on plasmid pHCMI); format: functional; conditions: in the assay text read “tetracycline-resistant” for “tetracycline-susceptible”; summary of the method: as §1
[12] = test system: Escherichia coli; assay: Minimum inhibitory activity against tetracycline-susceptible Escherichia coli strain ML308-225; format: functional; summary of the method: as §2
[13] = test system: Escherichia coli; assay: Minimum inhibitory activity against tetracycline-susceptible Escherichia coli strain ML308-225 (Tet B on plasmid R222) in combination with doxycycline; No effect; format: functional, organism-based
[14] = test system: Escherichia coli; assay: Minimum inhibitory activity against tetracycline-susceptible Escherichia coli strain ML308-225 (Tet B on plasmid R222) in combination with doxycycline; no effect; format: functional, organism-based

## C[C@H]1c2cccc(O)c2C(=O)C2=C(O)[C@]3(O)C(=O)C(C(N)=O)=C(O)[C@@H](N(C)C)[C@@H]3[C@@H](O)[C@@H]21.O [DOXYCYCLINE]
[1]
  IC50: 9.2 µM
[2]
  MIC: 50 mg/L
[3]
  MIC: > 50 mg/L
[4]
  MIC: 0.5 mg/L
[5]
  MIC: 0.25 mg/L
[6]
  MIC: 12.5 mg/L
[7]
  MIC: 0.25 mg/L
[8]
  MIC: 0.5 mg/L
[9]
  IC50: > 75 µM
[10]
  MIC: 6.25 mg/L
[11]
  MIC: 12.5 mg/L

## COc1cccc2c1C(=O)c1c(O)c3c(c(O)c1C2=O)C[C@@](O)(C(=O)CO)C[C@@H]3O[C@H]1C[C@H](N)[C@H](O)[C@H](C)O1 [DOXORUBICIN]
[9]
  IC50: > 75 µM

## COC(=O)c1c(O)cccc1CC1CC(=O)[C@@]2(O)C(O)=C(C(N)=O)C(=O)[C@@H](N(C)C)C2C1 (stereo partly specified)
[9]
  IC50: > 75 µM

## CN(C)[C@@H]1C(=O)C(C(N)=O)=C(O)[C@@]2(O)C(O)=C3C(=O)c4c(O)cccc4[C@H](CSCCCCl)C3[C@H](O)C12 (stereo partly specified)
[12]
  MIC: 10 mg/L (≈ 18.1 µM)
[2]
  MIC: 50 mg/L (≈ 90.4 µM)
[3]
  MIC: > 50 mg/L
[13]
  MIC: inactive
[4]
  MIC: 2.5 mg/L (≈ 4.52 µM)
[5]
  MIC: 0.6 mg/L (≈ 1.08 µM)
[6]
  MIC: 6.25 mg/L (≈ 11.3 µM)
[7]
  MIC: 0.6 mg/L (≈ 1.08 µM)
[9]
  IC50: 0.6 µM
[10]
  MIC: 1.56 mg/L (≈ 2.82 µM)
[11]
  MIC: 6.25 mg/L (≈ 11.3 µM)

## COc1cc(O)c2c(c1Cl)CC1CC3[C@H](N(C)C)C(=O)C(C(N)=O)=C(O)[C@@]3(O)C(O)=C1C2=O (stereo partly specified)
[9]
  IC50: 19.5 µM

## Cc1cc(O)c2c(c1O)C(=O)c1cc(O)cc(O)c1C2=O [CATENARIN]
[9]
  IC50: > 150 µM

## CN(C)[C@@H]1C(=O)C(C(N)=O)=C(O)[C@@]2(O)C(O)=C3C(=O)c4c(O)cccc4[C@H](C[S+]([O-])c4ccccc4)C3CC12 (stereo partly specified)
[9]
  IC50: 0.7 µM

## COC(C(=O)[C@@H](O)[C@@H](C)O)C1Cc2cc3cc(O)cc(O)c3c(O)c2C(=O)C1O (stereo partly specified)
[9]
  IC50: > 100 µM

## COc1cc(O)c2c(c1)C(=O)c1cc3c(c(O)c1C2=O)C(OC1OC(C)C(OC)C(O)C1OC)C(OC)C(C)(O)C3=O (stereo unspecified)
[9]
  IC50: > 75 µM

## CC(=O)Oc1cccc2c1C(=O)C1=C(O)[C@]3(OC(C)=O)C(O)=C(C(N)=O)C(=O)[C@@H](N(C)C)C3CC1[C@]2(C)O (stereo partly specified)
[9]
  IC50: > 75 µM

## O=C(O)CC1CC(=O)c2c(O)ccc(Cl)c2S1 (stereo unspecified)
[9]
  IC50: > 150 µM

## COC(C(=O)[C@@H](O)C(C)O)C1Cc2cc3cc(O)c(C)c(O)c3c(O)c2C(=O)C1O (stereo partly specified)
[9]
  IC50: > 100 µM

## COC(=O)C12Oc3ccc(-c4ccc5c(c4O)C(O)=C4C(=O)CC(C)C(O)C4(C(=O)OC)O5)c(O)c3C(O)=C1C(=O)CC(C)C2O (stereo unspecified)
[9]
  IC50: > 75 µM

## CC(=O)OC1=C(Sc2ccccc2)C[C@H]2Cc3cc4cccc(O)c4c(O)c3C(=O)[C@H]2C1
[9]
  IC50: > 150 µM

## CN(C)[C@@H]1C(=O)C(C(N)=O)=C(O)[C@@]2(O)C(O)=C3C(=O)c4c(ccc([N+](=O)[O-])c4O)CC3CC12 (stereo partly specified)
[9]
  IC50: 12.3 µM

## CC(=O)OC1=CC[C@H]2CC3C(=C(O)c4c(O)cccc4C3O[Si](C)(C)C(C)(C)C)C(=O)[C@H]2C1 (stereo partly specified)
[9]
  IC50: > 150 µM

## O=CCC1CC(=O)c2c(O)cccc2S1 (stereo unspecified)
[9]
  IC50: > 75 µM

## CC1CC(=O)C2=C(O)c3c(O)ccc(O)c3CC2C1 (stereo unspecified)
[9]
  IC50: > 130 µM

## C=C1c2cccc(O)c2C(=O)C2(Cl)C(=O)[C@]3(O)C(O)=C(C(N)=O)C(=O)[C@@H](N(C)C)C3CC12 (stereo partly specified)
[9]
  IC50: > 75 µM

## O=CCC1CC(=O)c2c(O)ccc(Cl)c2S1 (stereo unspecified)
[9]
  IC50: > 75 µM

## CN(C)c1ccc2c(c1O)C(=O)C1=C(O)[C@]3(O)C(O)=C(C(N)=O)C(=O)[C@@H](N(C)C)C3CC1C2 (stereo partly specified)
[9]
  IC50: 15.4 µM

## CN(C)[C@@H]1C(=O)C(C(N)=O)=C(O)[C@@]2(O)C(O)=C3C(=O)c4c(O)cccc4SC3CC12 (stereo partly specified)
[9]
  IC50: 4.6 µM

## CN(C)[C@@H]1C(=O)C(C(N)=O)=C(O)[C@@]2(O)C(O)=C3C(=O)c4c(O)cccc4[C@H](CS)C3[C@H](O)C12 (stereo partly specified)
[9]
  IC50: 4.6 µM

## COc1cc(O)c2c(c1)C(=O)c1cc3c(c(O)c1C2=O)C(OC1OC(C)C(O)C(O)C1OC)C(OC)C(C)(O)C3=O (stereo unspecified)
[9]
  IC50: > 75 µM

## CC(=O)C1CCC2C(=O)C3=C(O)c4c(O)ccc(O)c4CC3CC2C1 (stereo unspecified)
[9]
  IC50: > 75 µM

## CN(C)[C@@H]1C(=O)C(C(N)=O)=C(O)[C@@]2(O)C(=O)C3C(=O)c4c(O)ccc(Cl)c4[C@@](C)(O)C3CC12 (stereo partly specified)
[9]
  IC50: > 75 µM

## CC(=O)SC[C@H]1c2cccc(O)c2C(=O)C2=C(O)[C@]3(O)C(O)=C(C(N)=O)C(=O)[C@@H](N(C)C)C3[C@@H](O)C21 (stereo partly specified)
[9]
  IC50: 4.6 µM

## CN(C)c1ccc(O)c2c1CC1CC3[C@H](N(C)C)C(=O)C(C(N)=O)=C(O)[C@@]3(O)C(O)=C1C2=O (stereo partly specified)
[9]
  IC50: 2.3 µM

## CN(C)[C@@H]1C(=O)C(C(N)=O)=C(O)[C@@]2(O)C(=O)C3(F)C(=O)c4c(O)cccc4CC3CC12 (stereo partly specified)
[9]
  IC50: > 75 µM

## CCCSC[C@H]1c2cccc(O)c2C(=O)C2=C(O)[C@]3(O)C(O)=C(C(N)=O)C(=O)[C@@H](N(C)C)C3[C@@H](O)C21 (stereo partly specified)
[12]
  MIC: 40 mg/L (≈ 77.1 µM)
[2]
  MIC: > 50 mg/L
[3]
  MIC: > 50 mg/L
[13]
  MIC: inactive
[4]
  MIC: 10 mg/L (≈ 19.3 µM)
[5]
  MIC: 1.25 mg/L (≈ 2.41 µM)
[6]
  MIC: 12.5 mg/L (≈ 24.1 µM)
[7]
  MIC: 0.6 mg/L (≈ 1.16 µM)
[10]
  MIC: 1.56 mg/L (≈ 3.01 µM)
[11]
  MIC: 12.5 mg/L (≈ 24.1 µM)

## CN(C)[C@@H]1C(=O)C(C(N)=O)=C(O)[C@@]2(O)C(O)=C3C(=O)c4c(O)cccc4[C@H](CSCCC(=O)O)C3CC12 (stereo partly specified)
[14]
  MIC: inactive
[12]
  MIC: > 40 mg/L
[2]
  MIC: > 50 mg/L
[3]
  MIC: > 50 mg/L
[4]
  MIC: 20 mg/L (≈ 37.6 µM)
[5]
  MIC: 10 mg/L (≈ 18.8 µM)
[6]
  MIC: 12.5 mg/L (≈ 23.5 µM)
[7]
  MIC: 2.5 mg/L (≈ 4.69 µM)
[10]
  MIC: 3.12 mg/L (≈ 5.86 µM)
[11]
  MIC: > 50 mg/L

## COc1ccc(Cl)c2c1C(=O)CC(CC(=O)O)S2 (stereo unspecified)
[9]
  IC50: > 150 µM

## O=C1c2ccc(O)c(O)c2C(=O)c2c(O)ccc(O)c21 [QUINALIZARIN]
[9]
  IC50: > 150 µM
